Consider 14 compounds from ChEMBL document CHEMBL4602651, “Development of selective mono or dual PROTAC degrader probe of CDK isoforms” (Eur J Med Chem, 2020).

Calls of active or inactive are those of the source. The rule behind the calls is not given here.

Test [1] addresses T1, Protein cereblon/Cyclin-dependent kinase 9 (Homo sapiens) (UniProt P50750+Q96SW2). The test can be described thus: Protac activity at CRBN/CDK9 in AR-negative human PC3 cells assessed as induction of CDK9 protein degradation at 30 uM after 12 hrs by Western blot analysis. Format: cell-based. Particulars: PC-3. Summed up: (§1)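 PC-3 cells (DMEM/F12 1:1, 10% FBS, 1% pen/strep, 37 °C, 5% CO2) plated at 5 × 10^5 per well, exposed to compound for 12 h. RIPA lysates with protease inhibitors; 50 µg total protein run on 10% SDS-PAGE, transferred to PVDF, blocked in 5% milk/TBS-T. Probed with anti-CDK9 (1/1000), β-tubulin loading control, HRP secondary, chemiluminescence; bands scored as degradation detected or not.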
(A western blot detects proteins with antibodies after separation by electrophoresis.)

For test [2], the system named is PC-3. The test can be described thus: Antiproliferative activity against AR-negative human PC3 cells assessed as reduction in cell viability after 5 days by CCK8 assay. In kind it is functional, cell-based. The conditions noted are these: PC-3, 120 h. Summed up:
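Cells seeded at 3 × 10^3 per well for 24 h, then dosed in 10-point, 3-fold serial dilution from 10 µM. CCK-8 added after 5 days, 4 h at 37 °C, absorbance at 450 nm. IC50 averaged from three separate determinations (at least two independent runs, duplicate wells). PC-3 grown in DMEM/F12 (1:1), LO2 in RPMI 1640, both with 10% FBS.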
For orientation: Tetrazolium dyes change colour on reduction, which living cells bring about.

Test [3] deals with T1, Protein cereblon/Cyclin-dependent kinase 9 (Homo sapiens). The test can be described thus: Protac activity at CRBN/CDK9 in AR-negative human PC3 cells assessed as induction of CDK9 protein degradation at 1 uM after 12 hrs by Western blot analysis. In kind it is cell-based. Particulars: PC-3. The gist of the method:
as §1

For test [4] the target is unchanged. The test can be described thus: Protac activity at CRBN/CDK9 in AR-negative human PC3 cells assessed as induction of CDK9 protein degradation at 50 nM after 12 hrs by Western blot analysis. Format: cell-based. The conditions noted are these: PC-3. The gist of the method:
as §1

Test [5] has as its target Protein cereblon/Cyclin-dependent kinase 2 (Homo sapiens) (UniProt P24941+Q96SW2). The test can be described thus: Protac activity at CRBN/CDK2 in AR-negative human PC3 cells assessed as induction of CDK2 protein degradation at 50 nM after 12 hrs by Western blot analysis. Format: cell-based. The conditions noted are these: PC-3. The gist of the method: (§2)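 PC-3 cells (5 × 10^5 per well) treated 12 h at single concentrations (50 nM, 500 nM, 1, 5 or 30 µM). RIPA lysates (50 µg) run on 10% SDS-PAGE and immunoblotted for CDK2, CDK5, CDK9 with β-tubulin loading control, then detected by chemiluminescence. Band intensities quantified densitometrically.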

Test [6] addresses T2, Protein cereblon/Cyclin-dependent kinase 2/Cyclin-dependent kinase 9 (Homo sapiens, UniProt P24941+P50750+Q96SW2). The test can be described thus: Protac activity at CRBN/CDK2/CDK9 in AR-negative human PC3 cells assessed as induction of CDK2 protein degradation after 24 hrs by Western blot analysis. Format: cell-based. Particulars: PC-3. Summed up: (§3)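 PC-3 cells exposed to a degrader concentration series, then immunoblotted for CDK2 and CDK9 versus β-tubulin. The figure legend gives 24 h exposure. DC50 taken as mean of 2 determinations from densitometry.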

In test [7] the target is T2, Protein cereblon/Cyclin-dependent kinase 2/Cyclin-dependent kinase 9. The test can be described thus: Protac activity at CRBN/CDK2/CDK9 in AR-negative human PC3 cells assessed as induction of CDK9 protein degradation after 24 hrs by Western blot analysis. Particulars: PC-3. In kind it is cell-based. Summed up: as §3
Test [8] has the same target. The test can be described thus: Protac activity at CRBN/CDK2/CDK9 in AR-negative human PC3 cells assessed as induction of CDK2 protein degradation at 1 uM after 12 hrs by Western blot analysis. Format: cell-based. The conditions noted are these: PC-3. Summed up: as §2
Test [9] shares this target. The test can be described thus: Protac activity at CRBN/CDK2/CDK9 in AR-negative human PC3 cells assessed as induction of CDK9 protein degradation at 1 uM after 12 hrs by Western blot analysis. Particulars: PC-3. In kind it is cell-based. Summed up:
as §2

The target is the same in test [10]. The test can be described thus: Protac activity at CRBN/CDK2/CDK9 in AR-negative human PC3 cells assessed as induction of CDK9 protein degradation at 30 uM after 12 hrs by Western blot analysis. Format: cell-based. The conditions noted are these: PC-3. Summed up: as §2

T1 sequence (P50750 whole entry, looked up): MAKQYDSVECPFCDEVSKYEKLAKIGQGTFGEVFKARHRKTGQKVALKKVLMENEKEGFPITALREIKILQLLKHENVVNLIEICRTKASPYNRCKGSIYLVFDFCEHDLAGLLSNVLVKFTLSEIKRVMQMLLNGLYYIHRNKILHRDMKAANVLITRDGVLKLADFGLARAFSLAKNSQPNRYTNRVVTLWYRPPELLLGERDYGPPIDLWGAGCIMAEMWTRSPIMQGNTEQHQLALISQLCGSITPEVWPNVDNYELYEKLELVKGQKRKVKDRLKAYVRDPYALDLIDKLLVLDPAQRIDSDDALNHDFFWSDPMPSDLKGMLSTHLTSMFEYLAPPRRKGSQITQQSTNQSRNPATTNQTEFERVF
T1 sequence (Q96SW2 whole entry, looked up): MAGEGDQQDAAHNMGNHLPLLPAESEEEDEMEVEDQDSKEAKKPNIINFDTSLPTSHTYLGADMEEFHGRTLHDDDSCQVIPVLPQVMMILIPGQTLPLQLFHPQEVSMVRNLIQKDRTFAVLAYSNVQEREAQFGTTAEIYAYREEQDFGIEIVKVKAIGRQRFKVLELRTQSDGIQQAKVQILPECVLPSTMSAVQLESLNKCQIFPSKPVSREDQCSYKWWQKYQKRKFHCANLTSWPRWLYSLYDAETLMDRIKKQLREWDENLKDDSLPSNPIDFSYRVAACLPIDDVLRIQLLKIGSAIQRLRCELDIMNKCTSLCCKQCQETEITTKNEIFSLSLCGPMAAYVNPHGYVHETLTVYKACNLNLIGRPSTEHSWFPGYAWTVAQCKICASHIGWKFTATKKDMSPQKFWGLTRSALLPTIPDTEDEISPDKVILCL

As usually defined, the IC50 is the point on the concentration scale where inhibition reaches its midpoint. With `O=C(CCC(=O)N1CCN(Cc2ccc(NC(=O)c3n[nH]cc3Nc3ncnc4[nH]ccc34)cc2)CC1)NCCCCCCNc1cccc2c1C(=O)N(C1CCC(=O)NC1=O)C2=O` (stereo not drawn), the outcome in test [1], in [3], in test [4] and in test [5] was Active. Also, the half-inhibitory concentration (IC50) in test [2] is 3.6 µM.
On to `O=C(CCC(=O)N1CCC(NC(=O)c2n[nH]cc2NC(=O)c2c(Cl)cccc2Cl)CC1)NCCCCNc1cccc2c1C(=O)N(C1CCC(=O)NC1=O)C2=O` (stereo not drawn), for which, in test [2], the IC50 was 23.3 µM.
As for `O=C(CCC(=O)N1CCN(Cc2ccc(NC(=O)c3n[nH]cc3Nc3ncnc4[nH]ccc34)cc2)CC1)NCCCOCCOCCOCCCNC(=O)COc1cccc2c1C(=O)N(C1CCC(=O)NC1=O)C2=O` (stereo not drawn), in [2], the 50% inhibitory concentration (IC50) stood at 18.3 µM. For the same compound, the result in [6] and in test [7] was inactive.
For the compound `O=C(CCC(=O)N1CCC(NC(=O)c2n[nH]cc2NC(=O)c2c(Cl)cccc2Cl)CC1)NCCCCCCNC(=O)COc1cccc2c1C(=O)N(C1CCC(=O)NC1=O)C2=O` (stereo not drawn), in test [2], the IC50 came out at 1.31 µM.
With `O=C(CCC(=O)N1CCN(Cc2ccc(NC(=O)c3n[nH]cc3Nc3ncnc4[nH]ccc34)cc2)CC1)NCCCCNC(=O)COc1cccc2c1C(=O)N(C1CCC(=O)NC1=O)C2=O` (stereo not drawn), the half-inhibitory concentration (IC50) in test [2] was 13.4 µM. For the same compound, the outcome in test [6] and in test [7] was inactive.
Turning to `O=C(CCC(=O)N1CCN(Cc2ccc(NC(=O)c3n[nH]cc3Nc3ncnc4[nH]ccc34)cc2)CC1)NCCCCCCNC(=O)COc1cccc2c1C(=O)N(C1CCC(=O)NC1=O)C2=O` (stereo not drawn), in test [2], the IC50 was found to be 7.3 µM. Also, the outcome in test [6] and in test [7] was inactive.
Turning to `O=C(COc1cccc2c1C(=O)N(C1CCC(=O)NC1=O)C2=O)NCCCCCC(=O)N1CCN(Cc2ccc(NC(=O)c3n[nH]cc3Nc3ncnc4[nH]ccc34)cc2)CC1` (stereo not drawn), the IC50 in test [2] is 0.54 µM. Also, the result in test [8], in test [4], in test [9], in [5] and in test [10] was Active.
For `O=C(COc1cccc2c1C(=O)N(C1CCC(=O)NC1=O)C2=O)NCCOCCOCC(=O)N1CCN(Cc2ccc(NC(=O)c3n[nH]cc3Nc3ncnc4[nH]ccc34)cc2)CC1` (stereo not drawn), the result in test [1], in test [3], in [4] and in test [5] was Active. Besides, the IC50 in test [2] is 3.54 µM.
On to `O=C(CCC(=O)N1CCN(Cc2ccc(NC(=O)c3n[nH]cc3Nc3ncnc4[nH]ccc34)cc2)CC1)NCCNC(=O)COc1cccc2c1C(=O)N(C1CCC(=O)NC1=O)C2=O` (stereo not drawn), for which the outcome in [1] and in [3] was Active. Further, in test [2], the 50% inhibitory concentration (IC50) came to 8.03 µM.
As to `O=C(CCC(=O)N1CCC(NC(=O)c2n[nH]cc2NC(=O)c2c(Cl)cccc2Cl)CC1)NCCCCCCNc1cccc2c1C(=O)N(C1CCC(=O)NC1=O)C2=O` (stereo not drawn), in test [2], the concentration for half-maximal inhibition (IC50) stood at 14.6 µM.
Turning to `O=C(NC1CCNCC1)c1n[nH]cc1NC(=O)c1c(Cl)cccc1Cl` [AT-7519], in test [2], the IC50 was found to be 0.71 µM.
For the compound `O=C(COc1cccc2c1C(=O)N(C1CCC(=O)NC1=O)C2=O)NCCCC(=O)N1CCN(Cc2ccc(NC(=O)c3n[nH]cc3Nc3ncnc4[nH]ccc34)cc2)CC1` (stereo not drawn), in test [2], the IC50 turned out to be 2.21 µM. Also, the result in [8], in test [9] and in test [10] was Active.
With `O=C(CCC(=O)N1CCC(NC(=O)c2n[nH]cc2NC(=O)c2c(Cl)cccc2Cl)CC1)NCCCOCCOCCOCCCNC(=O)COc1cccc2c1C(=O)N(C1CCC(=O)NC1=O)C2=O` (stereo not drawn), the 50% inhibitory concentration (IC50) in test [2] was 2.02 µM.
With `O=C(CCC(=O)N1CCC(NC(=O)c2n[nH]cc2NC(=O)c2c(Cl)cccc2Cl)CC1)NCCNc1cccc2c1C(=O)N(C1CCC(=O)NC1=O)C2=O` (stereo not drawn), the IC50 in [2] was 5.95 µM.
